A value given as a limit tells only on which side of the number the result lay.

For assay [1], the system named is Oryctolagus cuniculus. The experiment in a line: Tested in vivo for hypocholesterolemic activity by measuring its ability to decrease serum total cholesterol, after oral administration of 10 mg/kg body wt. per day in normolipidemic NZW rabbits. The class given is functional. The procedure, abridged:
(§1)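 NZW rabbits (n = 5 or 6) dosed orally daily for 10 days. Serum total cholesterol reported as % change versus control. For 20 mg/kg, that dose was given on days 11-20 after 10 mg/kg, with the value read on day 20. Error given as SEM.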

In assay [2] the test system is Oryctolagus cuniculus. The experiment in a line: Tested in vivo for hypocholesterolemic activity by measuring its ability to decrease serum total cholesterol, after oral administration of 20 mg/kg body wt. per day in normolipidemic NZW rabbits. It counts as functional. The procedure, abridged: as §1
Assay [3] concerns Rattus norvegicus. The experiment in a line: In vivo inhibition of hepatic cholesterol de novo synthesis in rat after oral administration of 5 mg/kg dose. It counts as functional.
Assay [4] has as its system Canis familiaris. The experiment in a line: Tested in vivo for hypocholesterolemic activity by measuring its ability to decrease serum LDL-cholesterol, after oral administration of 10 mg/kg per day for 19 days in male Beagle dogs.
Assay [5] has as its target T1, 3-hydroxy-3-methylglutaryl-coenzyme A reductase (Rattus norvegicus, UniProt P51639).
T1 sequence (P51639 whole entry): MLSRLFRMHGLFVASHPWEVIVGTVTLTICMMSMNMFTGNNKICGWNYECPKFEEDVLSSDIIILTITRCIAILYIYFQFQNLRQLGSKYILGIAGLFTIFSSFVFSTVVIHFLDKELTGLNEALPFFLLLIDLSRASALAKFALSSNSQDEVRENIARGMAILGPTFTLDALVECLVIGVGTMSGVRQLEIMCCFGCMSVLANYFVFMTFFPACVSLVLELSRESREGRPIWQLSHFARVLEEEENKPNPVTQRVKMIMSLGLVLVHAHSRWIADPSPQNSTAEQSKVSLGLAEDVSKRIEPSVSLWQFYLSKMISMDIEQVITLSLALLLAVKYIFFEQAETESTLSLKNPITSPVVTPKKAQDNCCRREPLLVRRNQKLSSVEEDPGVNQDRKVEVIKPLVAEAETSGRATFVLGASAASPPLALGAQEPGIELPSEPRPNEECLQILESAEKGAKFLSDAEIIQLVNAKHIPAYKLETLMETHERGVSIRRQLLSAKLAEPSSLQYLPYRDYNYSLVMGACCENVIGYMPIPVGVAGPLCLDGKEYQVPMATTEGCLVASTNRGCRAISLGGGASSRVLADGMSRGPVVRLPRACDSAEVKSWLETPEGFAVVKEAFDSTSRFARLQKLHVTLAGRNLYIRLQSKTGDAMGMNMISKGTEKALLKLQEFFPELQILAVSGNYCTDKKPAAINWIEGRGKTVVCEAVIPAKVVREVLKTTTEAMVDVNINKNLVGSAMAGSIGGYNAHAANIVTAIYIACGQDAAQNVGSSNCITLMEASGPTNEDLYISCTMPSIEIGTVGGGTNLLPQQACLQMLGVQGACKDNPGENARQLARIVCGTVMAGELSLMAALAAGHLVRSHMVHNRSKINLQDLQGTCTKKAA
The experiment in a line: In vitro inhibition of solubilized HMG-CoA reductase in rat liver.

For assay [6], the system named is Oryctolagus cuniculus. The experiment in a line: Tested in vivo for hypocholesterolemic activity by measuring its ability to decrease serum total cholesterol, after oral administration of 75 mg/kg body wt. per day in normolipidemic NZW rabbits; Very potent. On the set-up: dose 75 mg/kg, route oral. The class given is functional, organism-based.
The test system of assay [7] is Canis familiaris. The experiment in a line: Tested in vivo for hypocholesterolemic activity by measuring its ability to decrease serum LDL-cholesterol, after oral administration of 30 mg/kg per day for 21 days in male Beagle dogs. The class given is functional, Canis lupus familiaris. The procedure, abridged:
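Male beagle dogs (n = 4) given neat compound in gelatine capsules daily at 3:00 p.m.; controls received empty capsules. After an overnight fast, venous blood was drawn at 8:00 a.m. Serum lipoproteins were separated by ultracentrifugation (densities 1.006/1.063/1.21). LDL-cholesterol reported as % change versus control.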

The species named for assay [8] is Rattus norvegicus. The experiment in a line: Potency relative to mevinolin was determined with respect to IC50. […]. It counts as functional.
For assay [9], the target named is T1, 3-hydroxy-3-methylglutaryl-coenzyme A reductase. The experiment in a line: In vitro inhibition of HMG-CoA reductase in solubilized rat liver.
Assay [10] has as its target T2, 3-hydroxy-3-methylglutaryl-coenzyme A reductase (Rattus norvegicus) (UniProt P51639).
T2 sequence (whole entry): T1 sequence (P51639 whole entry)
The experiment in a line: (§2) Inhibition of HMG-CoA reductase compared to mevinolin. The procedure, abridged:
(§3)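 Solubilized, partially purified rat liver HMG-CoA reductase. IC50 from four or five inhibitor concentrations. Relative potency compared IC50 with mevinolin (set to 100), corrected for molecular weight.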

Assay [11] addresses T3, 3-hydroxy-3-methylglutaryl-coenzyme A reductase (Homo sapiens, UniProt P04035).
T3 sequence (P04035 whole entry): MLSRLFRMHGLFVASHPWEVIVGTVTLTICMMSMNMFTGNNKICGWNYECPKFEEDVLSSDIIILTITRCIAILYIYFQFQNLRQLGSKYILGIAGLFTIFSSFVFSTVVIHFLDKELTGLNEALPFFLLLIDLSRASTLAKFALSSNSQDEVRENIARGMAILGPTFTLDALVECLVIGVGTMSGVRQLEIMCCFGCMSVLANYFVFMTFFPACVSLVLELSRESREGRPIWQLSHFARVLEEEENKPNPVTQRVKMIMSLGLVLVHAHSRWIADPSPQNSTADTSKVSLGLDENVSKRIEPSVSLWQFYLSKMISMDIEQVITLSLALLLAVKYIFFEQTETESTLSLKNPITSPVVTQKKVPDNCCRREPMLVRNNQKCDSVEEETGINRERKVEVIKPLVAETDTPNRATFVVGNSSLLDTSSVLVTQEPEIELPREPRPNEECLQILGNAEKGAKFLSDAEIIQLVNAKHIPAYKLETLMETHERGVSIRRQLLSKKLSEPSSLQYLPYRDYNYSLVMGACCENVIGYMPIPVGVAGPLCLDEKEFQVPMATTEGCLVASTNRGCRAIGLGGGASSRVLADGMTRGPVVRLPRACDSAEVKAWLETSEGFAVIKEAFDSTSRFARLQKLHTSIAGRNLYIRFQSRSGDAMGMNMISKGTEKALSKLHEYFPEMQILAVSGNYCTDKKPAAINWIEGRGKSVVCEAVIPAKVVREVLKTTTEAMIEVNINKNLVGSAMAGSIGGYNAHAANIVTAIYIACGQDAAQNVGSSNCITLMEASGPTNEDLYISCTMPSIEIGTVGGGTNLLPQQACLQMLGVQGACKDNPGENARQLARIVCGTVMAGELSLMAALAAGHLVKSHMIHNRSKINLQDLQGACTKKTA
The experiment in a line: Inhibition of the incorporation of sodium [14C]acetate into cholesterol in HEP G2 cells. The class given is functional, cell-based, HepG2.

For assay [12], the target named is T4, 3-hydroxy-3-methylglutaryl-coenzyme A reductase (Homo sapiens) (UniProt P04035).
T4 sequence (whole entry): T3 sequence (P04035 whole entry)
The assay is described as §2. The class given is functional. The procedure, abridged: as §3

Assay [13] relates to Rattus norvegicus. The experiment in a line: Compound was tested for effect on body weight after oral administration of 100 mg/kg in male rats. It counts as functional. The procedure, abridged: (§4)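 Male HOE:WISKf (SPF 71) rats, initial body weight over 180 g, n = 10 per group, dosed once daily in the morning by gavage in polyethylene glycol 400 for 7 days; controls received vehicle. Fasted after last dose, bled retroorbitally 24 h later under mild ether. Liver and body weight recorded. Pooled group serum was ultracentrifuged into VLDL (<1.006), LDL (1.006-1.04) and HDL (1.04-1.21). Values are % change versus control.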

Assay [14] relates to Rattus norvegicus. The experiment in a line: Compound was tested for effect on liver weight after oral administration of 100 mg/kg in male rats. The class given is functional. The gist of the method:
as §4

Assay [15] relates to Rattus norvegicus. The experiment in a line: Compound was tested for effect on serum HDL after oral administration of 100 mg/kg in male rats. It counts as functional. The gist of the method: as §4
The subject of assay [16] is Rattus norvegicus. The experiment in a line: Compound was tested for effect on serum LDL after oral administration of 100 mg/kg in male rats. The class given is functional. The procedure, abridged: as §4
In assay [17] the test system is Rattus norvegicus. The experiment in a line: Compound was tested for effect on serum VLDL after oral administration of 100 mg/kg in male rats. It counts as functional. The gist of the method:
as §4

For assay [18], the species on record is Rattus norvegicus. The experiment in a line: In vitro inhibition of microsomal lipid peroxidation at 10e-5 M concentration. It counts as functional. The procedure, abridged:
(§5)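 Rat liver microsomes in 50 mM Tris-HCl pH 7.4 with 100 mM KCl and 6.0 mM MgCl2, final protein 0.4 mg/mL. Peroxidation was started with ADP (2 mM)/FeCl3 (10 μM) plus an NADPH-regenerating system. Incubation 30 min at 37 °C with shaking. Thiobarbituric acid reactive substances were read at 535 nm.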

Assay [19] is filed under the species Rattus norvegicus. The experiment in a line: Compound was tested for inhibition of microsomal lipid peroxidation and the potency relative to terbufucine was determined. The class given is functional. The gist of the method: as §5
Assay [20] is filed under the species Sus scrofa. The experiment in a line: In vitro inhibition of Cu2+ catalyzed LDL oxidation. It counts as functional. The procedure, abridged:
(§6)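 Porcine plasma LDL isolated by sequential ultracentrifugation (density 1.019-1.063 g/mL), dialysed against PBS pH 7.4, then diluted to 0.1 mg/mL protein. Preincubated 1 h at 37 °C under N2 with compound in ethanol. Oxidised with 5 μM Cu2+ for 2 h at 37 °C in air. Fluorescence read at ex 365/em 430 nm.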

The species entered for assay [21] is Sus scrofa. The experiment in a line: Compound was tested for inhibition of Cu2+ catalyzed LDL oxidation and the potency relative to terbufucine was determined. It counts as functional. The procedure, abridged:
as §6

The subject of assay [22] is Rattus norvegicus. The experiment in a line: Compound was tested for effect on body weight after oral administration of 30 mg/kg in male rats. It counts as functional. The procedure, abridged: as §4
In assay [23] the test system is Rattus norvegicus. The experiment in a line: Compound was tested for effect on liver weight after oral administration of 30 mg/kg in male rats. It counts as functional. The procedure, abridged:
as §4

For assay [24], the system named is Rattus norvegicus. The experiment in a line: Compound was tested for effect on serum HDL after oral administration of 30 mg/kg in male rats. It counts as functional. The gist of the method:
as §4

Assay [25] deals with Rattus norvegicus. The experiment in a line: Compound was tested for effect on serum LDL after oral administration of 30 mg/kg in male rats. The class given is functional. The gist of the method:
as §4

Assay [26] relates to Rattus norvegicus. The experiment in a line: Compound was tested for effect on serum VLDL after oral administration of 30 mg/kg in male rats. The class given is functional. The gist of the method: as §4

In the case of `CC[C@H](C)C(=O)O[C@H]1C[C@@H](C)C=C2C=C[C@H](C)[C@H](CC[C@@H]3C[C@@H](O)CC(=O)O3)[C@H]21` [LOVASTATIN], the Change is -25% in assay [1], -27% in [2] and -20% in assay [4]. The same compound yielded a Cholesterol in assay [3] of 14%.
As a reminder, the IC50 is the concentration that gives 50% inhibition. Regarding `CC(C)c1cc(-c2ccc(F)cc2)c(/C=C/[C@@H](O)C[C@@H](O)CC(=O)[O-])c(C(C)C)n1.[Na+]`, the IC50 in assay [5] was 0.003 µM; in assay [6] it was “Very potent”.
`CC(C)c1cc(-c2ccc(F)cc2)cc(-c2ccc(F)cc2)c1OCC1C[C@@H](O)CC(=O)O1` (some centres undefined): the Change is listed as 3% in [7], -28% in assay [1] and -34% in assay [2]. The same compound showed a Cholesterol in assay [3] of 84.5%. The same compound gave a Relative potency in assay [8] of 18.
In general, inhibition refers to how much of the control response was suppressed. Low values mean a weak effect, high ones a strong effect. For the compound `CC(C)c1cc(SC(C)(C)Sc2cc(-c3ccc(F)cc3)c(OC[C@H](O)C[C@@H](O)CC(=O)[O-])c(C(C)C)c2)cc(-c2ccc(F)cc2)c1OC[C@H](O)C[C@@H](O)CC(=O)[O-].[Na+].[Na+]`, the IC50 in assay [9] was 0.01 µM; in assay [11] it was over 1 µM. Further, the values for the Relative potency in [10], in [12] and in assay [19] were 37, under 5 and under 0.1, respectively. The Change is 5% in [13]; -1% in assay [14]; 9% in [15]; -52% in assay [16]; -23% in assay [17]. In assay [18], this compound came in with an inhibition of under 10%.
Consider `CC(C)(Sc1cc(C(C)(C)C)c(O)c(C(C)(C)C)c1)Sc1cc(C(C)(C)C)c(O)c(C(C)(C)C)c1` [PROBUCOL], for which, in [20], the IC50 stood at 0.5 µM. In addition, the Relative potency in [21] is 22. The Change in [22] is given as 5%; in [23], 5%; in assay [24], -11%; in [25], -24%; in assay [26], 4%.

For the origin of these results see ChEMBL document CHEMBL1125911, “Synthesis and biological activity of new HMG-CoA reductase inhibitors. 3. Lactones of 6-phenoxy-3,5-dihydroxyhexanoic acids” (J Med Chem, 1991).
